ChEMBL document CHEMBL1667800, “Synthesis, DNA/RNA affinity and antitumour activity of new aromatic diamidines linked by 3,4-ethylenedioxythiophene” (Eur J Med Chem, 2011)
Blank lines part the entries; values can stand above or below the molecule they belong to. Calls of active or inactive are those of the source. No cut-off for these calls is given here.

Key:
HeLa [1] = assay: Induction of cell cycle arrest in human HeLa assessed as accumulation at G0/G1-phase at 1x10'-6 M after 24 hrs by FACS analysis (RVb = 62.2+/-4.4%); type: functional
Calf thymus DNA [2] = assay: Binding affinity to calf thymus DNA assessed as melting temperature at compound over DNA molar ratio of 0.1 at pH 7 by thermal denaturation assay; type: nucleic-acid assay; conditions: Bos taurus
How it was run: (§1)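 Thermal melting of ds-polynucleotide (ct-DNA or poly A-poly U) alone and with compound at the given r, Na-cacodylate pH 7.0, I = 0.05 mol dm^-3. Absorbance at 260 nm was followed versus temperature, with compound absorbance subtracted and the curve normalized. Tm was taken from the first-derivative maximum or by tangent. ΔTm = Tm(complex) − Tm(free nucleic acid).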

HeLa [3] = assay: Induction of cell cycle arrest in human HeLa assessed as accumulation at G0/G1-phase at 1x10'-6 M after 48 hrs by FACS analysis (RVb = 61.2+/-2.3%); type: functional
HeLa [4] = assay: Induction of cell cycle arrest in human HeLa assessed as accumulation at G2/M-phase at 1x10'-6 M after 24 hrs by FACS analysis (RVb = 10.1+/-3.4%); type: functional
HeLa [5] = assay: Induction of cell cycle arrest in human HeLa assessed as accumulation at S-phase at 5x10'-6 M after 72 hrs by FACS analysis (RVb = 28.8+/-3.2%); type: functional
HeLa [6] = assay: Induction of cell cycle arrest in human HeLa assessed as accumulation at S-phase at 5x10'-6 M after 24 hrs by FACS analysis (RVb = 27.7+/-4.2%); type: functional
HeLa [7] = assay: Induction of cell cycle arrest in human HeLa assessed as accumulation at G2/M-phase at 5x10'-6 M after 24 hrs by FACS analysis (RVb = 10.1+/-3.4%); type: functional
HeLa [8] = assay: Induction of cell cycle arrest in human HeLa assessed as accumulation at S-phase at 1x10'-6 M after 24 hrs by FACS analysis (RVb = 27.7+/-4.2%); type: functional
Calf thymus DNA [9] = assay: Binding affinity to calf thymus DNA assessed as melting temperature at compound over DNA molar ratio of 0.2 at pH 7 by thermal denaturation assay; type: nucleic-acid assay; conditions: Bos taurus; how it was run: as §1
MIA PaCa-2 = assay: Cytotoxicity against human MIAPaCa2 cells after 72 hrs by MTT assay; type: functional; conditions: MIA PaCa-2, 72 h
How it was run: (§2)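 Cells were seeded at 2 × 10^4 cells/mL and attached overnight at 37 °C, 5% CO2. They were then exposed for 72 h to compounds from aqueous stocks (working solutions 10^-3–10^-6 mol dm^-3). MTT was added for 4 h at 37 °C, formazan dissolved in DMSO, and absorbance read at 570 nm. GI50 is the mean ± SD of three independent experiments run in triplicate.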

Calf thymus DNA [10] = assay: Binding affinity to calf thymus DNA minor groove assessed as DNA CD band at compound over DNA molar ratio of < 0.2 by circular dichroism titration; type: nucleic-acid assay; conditions: Bos taurus
How it was run: (§3)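 CD titration of polynucleotide (2.0 × 10^-5 mol dm^-3, as phosphate) with added compound over a range of r = [compound]/[polynucleotide]. Na-cacodylate buffer, pH 7.0, I = 0.05 mol dm^-3, 1 cm quartz cuvette. ct-DNA was sonicated and filtered before use. Changes in the polynucleotide CD band and induced CD bands were followed.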

AGS = assay: Cytotoxicity against human AGS cells after 72 hrs by MTT assay; type: functional; how it was run: as §2
HeLa [11] = assay: Induction of cell cycle arrest in human HeLa assessed as accumulation at G2/M-phase at 5x10'-6 M after 72 hrs by FACS analysis (RVb = 7.8+/-3.1%); type: functional
HEp-2 = assay: Cytotoxicity against human Hep2 cells after 72 hrs by MTT assay; type: functional; conditions: HEp-2, 72 h; how it was run: as §2
HeLa [12] = assay: Induction of cell cycle arrest in human HeLa assessed as accumulation at G2/M-phase at 1x10'-6 M after 72 hrs by FACS analysis (RVb = 7.8+/-3.1%); type: functional
HeLa [13] = assay: Cytotoxicity against human HeLa cells after 72 hrs by MTT assay; type: functional; how it was run: as §2
Calf thymus DNA [14] = assay: Binding affinity to calf thymus DNA assessed as melting temperature at compound over DNA molar ratio of 0.3 at pH 7 by thermal denaturation assay; type: nucleic-acid assay; conditions: Bos taurus; how it was run: as §1
Nucleic Acid = assay: Binding affinity to polu A-poly U assessed as melting temperature at compound over DNA molar ratio of 0.3 at pH 7 by thermal denaturation assay; type: nucleic-acid assay; how it was run: as §1
Calf thymus DNA [15] = assay: Binding affinity to calf thymus DNA assessed as hyperchromic effect at compound over DNA molar ratio of 0.5 by UV-Vis spectra; type: nucleic-acid assay; conditions: Bos taurus; in the assay text read “hypochromic effect” for “hyperchromic effect”
How it was run: (§4)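 UV-Vis titration of compound (c = 1.97 × 10^-5 mol dm^-3 in the shown example) with ct-DNA. Na-cacodylate buffer, pH 7.0, I = 0.05 mol dm^-3, 1 cm quartz cuvette. Absorbance at the maximum was tracked against c(ct-DNA). Ks and n were obtained by non-linear least-squares Scatchard fitting.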

HeLa [16] = assay: Induction of cell cycle arrest in human HeLa assessed as accumulation at G0/G1-phase at 5x10'-6 M after 48 hrs by FACS analysis (RVb = 61.2+/-2.3%); type: functional
HeLa [17] = assay: Induction of cell cycle arrest in human HeLa assessed as accumulation at S-phase at 1x10'-6 M after 72 hrs by FACS analysis (RVb = 28.8+/-3.2%); type: functional
HeLa [18] = assay: Induction of cell cycle arrest in human HeLa assessed as accumulation at G0/G1-phase at 5x10'-6 M after 72 hrs by FACS analysis (RVb = 63.4+/-3.2%); type: functional
Calf thymus DNA [19] = assay: Binding affinity to calf thymus DNA assessed as batochromic effect at compound over DNA molar ratio of 0.2 by fluorimetric titration; type: nucleic-acid assay; conditions: Bos taurus
How it was run: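 Fluorimetric titration of compound (about 1.0 × 10^-6 mol dm^-3) with ct-DNA. Excitation above 360 nm to avoid inner-filter effects. Na-cacodylate buffer, pH 7.0, I = 0.05 mol dm^-3. Emission at the maximum was plotted against c(ct-DNA). Ks and n were obtained by non-linear Scatchard fitting.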

NCI-H358 = assay: Cytotoxicity against human NCI-H358 cells after 72 hrs by MTT assay; type: functional; conditions: NCI-H358, 72 h; how it was run: as §2
HeLa [20] = assay: Induction of cell cycle arrest in human HeLa assessed as accumulation at G0/G1-phase at 1x10'-6 M after 72 hrs by FACS analysis (RVb = 63.4+/-3.2%); type: functional
HeLa [21] = assay: Induction of cell cycle arrest in human HeLa assessed as accumulation at S-phase at 1x10'-6 M after 48 hrs by FACS analysis (RVb = 30.4+/-3.7%); type: functional
MCF7 = assay: Cytotoxicity against human MCF7 cells after 72 hrs by MTT assay; type: functional; conditions: MCF7, 72 h; how it was run: as §2
HeLa [22] = assay: Induction of cell cycle arrest in human HeLa assessed as accumulation at S-phase at 5x10'-6 M after 48 hrs by FACS analysis (RVb = 30.4+/-3.7%); type: functional
Calf thymus DNA [23] = assay: Binding affinity to calf thymus DNA assessed as DNA CD band at compound over DNA molar ratio of > 0.2 by circular dichroism titration; type: nucleic-acid assay; conditions: Bos taurus; how it was run: as §3
HeLa [24] = assay: Induction of cell cycle arrest in human HeLa assessed as accumulation at G2/M-phase at 5x10'-6 M after 48 hrs by FACS analysis (RVb = 8.4+/-3.9%); type: functional
HeLa [25] = assay: Induction of cell cycle arrest in human HeLa assessed as accumulation at G2/M-phase at 1x10'-6 M after 48 hrs by FACS analysis (RVb = 8.4+/-3.9%); type: functional
HeLa [26] = assay: Induction of cell cycle arrest in human HeLa assessed as accumulation at G0/G1-phase at 5x10'-6 M after 24 hrs by FACS analysis (RVb = 62.2+/-4.4%); type: functional
Calf thymus DNA [27] = assay: Binding affinity to calf thymus DNA assessed as batochromic effect at compound over DNA molar ratio of 0.2 by UV-Vis spectra; type: nucleic-acid assay; conditions: Bos taurus; how it was run: as §4
Caco-2 = assay: Cytotoxicity against human Caco2 cells after 72 hrs by MTT assay; type: functional; conditions: Caco-2, 72 h; how it was run: as §2
[28] = Cytotoxicity against MDCK cells after 72 hrs by MTT assay; type: cell-based, Canis lupus familiaris; conditions: dog; how it was run: as §2
HeLa [29] = assay: Induction of cell cycle arrest in human HeLa assessed as accumulation at S-phase at 5x10'-5 M after 48 hrs by FACS analysis (RVb = 62.2+/-4.4%); type: functional
HeLa [30] = assay: Induction of cell cycle arrest in human HeLa assessed as accumulation at G0/G1-phase at 5x10'-5 M after 48 hrs by FACS analysis (RVb = 62.2+/-4.4%); type: functional
HeLa [31] = assay: Induction of cell cycle arrest in human HeLa assessed as accumulation at S-phase at 5x10'-5 M after 72 hrs by FACS analysis (RVb = 62.2+/-4.4%); type: functional
HeLa [32] = assay: Induction of cell cycle arrest in human HeLa assessed as accumulation at G2/M-phase at 5x10'-5 M after 72 hrs by FACS analysis (RVb = […]); type: functional
HeLa [33] = assay: Induction of cell cycle arrest in human HeLa assessed as accumulation at G0/G1-phase at 5x10'-5 M after 72 hrs by FACS analysis (RVb = 62.2+/-4.4%); type: functional
HeLa [34] = assay: Induction of cell cycle arrest in human HeLa assessed as accumulation at G2/M-phase at 5x10'-5 M after 24 hrs by FACS analysis (RVb = […]); type: functional
HeLa [35] = assay: Induction of cell cycle arrest in human HeLa assessed as accumulation at G0/G1-phase at 5x10'-5 M after 24 hrs by FACS analysis (RVb = 62.2+/-4.4%); type: functional
HeLa [36] = assay: Induction of cell cycle arrest in human HeLa assessed as accumulation at G2/M-phase at 5x10'-5 M after 48 hrs by FACS analysis (RVb = […]); type: functional
HeLa [37] = assay: Induction of cell cycle arrest in human HeLa assessed as accumulation at S-phase at 5x10'-5 M after 24 hrs by FACS analysis (RVb = 62.2+/-4.4%); type: functional

ΔTm (Calf thymus DNA [2]): 10.8 °C | ΔTm (Calf thymus DNA [9]): 14.3 °C | Activity (Calf thymus DNA [10]): Active | ΔTm (Calf thymus DNA [14]): > 16 °C | ΔTm (Nucleic Acid): 17 °C | Activity (Calf thymus DNA [15]): Active | Activity (Calf thymus DNA [19]): Active | Activity (Calf thymus DNA [23]): Active | Activity (Calf thymus DNA [27]): Active
SMILES: Cl.Cl.c1cc(-c2sc(-c3ccc(C4=NCCN4)cc3)c3c2OCCO3)ccc1C1=NCCN1
Activity (HeLa [1]): 55.4% | Activity (HeLa [3]): 59.6% | Activity (HeLa [4]): 14.4% | Activity (HeLa [5]): 32.5% | Activity (HeLa [6]): 29.1% | Activity (HeLa [7]): 17.6% | Activity (HeLa [8]): 30.2% | GI50 (MIA PaCa-2): 9 µM | GI50 (AGS): 4.3 µM | Activity (HeLa [11]): 21.1% | GI50 (HEp-2): 3 µM | Activity (HeLa [12]): 11.9% | GI50 (HeLa [13]): 1.5 µM | Activity (HeLa [16]): 44.2% | Activity (HeLa [17]): 25.9% | Activity (HeLa [18]): 46.4% | GI50 (NCI-H358): 4.1 µM | Activity (HeLa [20]): 62.2% | Activity (HeLa [21]): 33.1% | GI50 (MCF7): 2.7 µM | Activity (HeLa [22]): 37.3% | Activity (HeLa [24]): 18.5% | Activity (HeLa [25]): 7.3% | Activity (HeLa [26]): 53.3% | GI50 (Caco-2): 3.1 µM | GI50 at 72 h [28]: 17 µM

SMILES: CN1CCN(c2ccc3[nH]c(-c4ccc5[nH]c(-c6ccc(O)cc6)nc5c4)nc3c2)CC1 [HOECHST 33258]
Activity (HeLa [29]): 42.6% | Activity (HeLa [30]): 49% | Activity (HeLa [31]): 43.1% | GI50 (MIA PaCa-2): 192 µM | Activity (HeLa [32]): 11.2% | GI50 (AGS): 112 µM | GI50 (HEp-2): 132 µM | Activity (HeLa [33]): 45.7% | GI50 (HeLa [13]): 116 µM | Activity (HeLa [34]): 7.1% | Activity (HeLa [35]): 51.3% | GI50 (NCI-H358): 91.7 µM | GI50 (MCF7): 5.7 µM | Activity (HeLa [36]): 8.4% | GI50 (Caco-2): 84 µM | GI50 at 72 h [28]: 158 µM | Activity (HeLa [37]): 41.6%
